Data from ChEMBL document CHEMBL1140094, “Novel microtubule-interacting phenoxy pyridine and phenyl sulfanyl pyridine analogues for cancer therapy” (J Med Chem, 2008).
Calls of active or inactive are those of the source. The rule behind the calls is not given here.

Experiments:
[1] = Growth inhibition of human HS766T cells at 1 uM after 96 hrs by MTT assay relative to control; assay type: functional; conditions: Hs 766, 96 h, values are per cent of control
Outline: (§1)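 MTT initial screen of Panc1 and HS766T human pancreatic cancer cells at 1 and 10 μM; growth expressed as percent of untreated control with SD.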

PANC-1 [2] = experiment: Growth inhibition of human Panc1 cells at 10 uM after 96 hrs by MTT assay relative to control; assay type: functional; conditions: PANC-1, 96 h, values are per cent of control; outline: as §1
PANC-1 [3] = experiment: Growth inhibition of human Panc1 cells at 1 uM after 96 hrs by MTT assay relative to control; assay type: functional; conditions: PANC-1, 96 h, values are per cent of control; outline: as §1
[4] = Growth inhibition of human HS766T cells at 10 uM after 96 hrs by MTT assay relative to control; assay type: functional; conditions: Hs 766, 96 h, values are per cent of control; outline: as §1
MCF7 [5] = experiment: Cell cycle arrest in human MCF7 cells assessed as accumulation at G2/M phase at 5 uM after 15 hrs by MPM2 antibody labeling; assay type: functional
Outline: (§2)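 MCF7 breast cancer cells treated 15 h at 5 μM; colcemid 0.1 μg/mL (about 0.25 μM) as positive control. Cells harvested and fixed, DNA labeled with propidium iodide, mitotic cells labeled with monoclonal MPM2 (phospho-epitopes at mitosis onset); flow cytometry. PI scans gated M1 G1, M3 S, M2 G2/M; mitotic fold increase versus untreated.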

[6] = Growth inhibition of human HS766T cells after 96 hrs by MTT assay relative to control; assay type: functional, cell-based; conditions: Hs 766, 96 h
PANC-1 [7] = experiment: Growth inhibition of human Panc1 cells after 96 hrs by MTT assay relative to control; assay type: functional, cell-based; conditions: PANC-1, 96 h
MCF7 [8] = experiment: Cell cycle arrest in human MCF7 cells assessed as accumulation at G2/M phase at 5 uM after 15 hrs by propidium iodide staining; assay type: functional; outline: as §2
[9] = Inhibition of tubulin polymerization assessed as effect on maximum propogation rate
MCF7 [10] = experiment: Induction of microtubule disassembly in human MCF7 cells assessed as prometaphase cell cycle arrest at 5 uM after 15 hrs by immunofluorescence staining; assay type: functional, cell-based
Outline: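 MCF7 cells exposed 15 h to 5 μM compound, colcemid 0.25 μM as positive control, untreated controls. Anti-α-tubulin primary with Alexa-568 secondary, DNA counterstained with DAPI; immunofluorescence microscopy scoring microtubule loss, mitotic stage (prometaphase arrest) and micronuclei in interphase cells.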

[11] = Inhibition of tubulin polymerization
[12] = Inhibition of tubulin polymerization at 4 to 5 uM relative to control
Outline: (§3)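 Turbidity-monitored tubulin assembly; extent of assembly at 20 min compared with no-compound control.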

[13] = Inhibition of tubulin polymerization relative to control; conditions: values are per cent of control; outline: as §3
SK-OV-3 = experiment: Cytotoxicity against paclitaxel-resistant human SKOV3 cells after 7 days by MTT assay; assay type: functional, cell-based

SMILES | viability, % of control at 1 µM [1] [%] | viability, % of control at 10 µM (PANC-1 [2]) [%] | viability, % of control at 1 µM (PANC-1 [3]) [%] | viability, % of control at 10 µM [4] [%] | other results
CCCCCCCCCCNC(=O)c1cccc(Sc2ccc(NC(=O)NC(=O)c3ccc(OC)c(OC)c3Cl)cc2)c1 | 79 | 51 | 63 | 62 | 
C=CCNC(=O)c1cccc(Sc2ccc(NC(=O)NC(=O)c3ccccc3[N+](=O)[O-])cc2)c1 | 50 | 44 | 70 | 27 | 
C=CCNC(=O)c1cccc(Oc2ccc(NC(=O)NC(=O)c3ccc(OC)c(OC)c3Cl)cc2)c1 | 67 | 53 | 61 | 50 | 
CCCCCCCCCCNC(=O)c1cccc(S(=O)(=O)c2ccc(NC(=O)NC(=O)c3cc(OC)cc(OC)c3)cc2)c1 | 71 | 43 | 48 | 56 | 
C=CCNC(=O)c1cccc(Oc2ccc(NC(=O)NC(=O)c3cc(OC)cc(OC)c3)cc2)c1 | 107 | 68 | 58 | 64 | 
C=CCNC(=O)c1cccc(Oc2ccc(NC(=O)NC(=O)c3ccccc3)cc2)c1 | 76 | 51 | 66 | 70 | 
C=CCNC(=O)c1cccc(Oc2ccc(NC(=O)NC(=O)c3ccccc3Cl)cc2)c1 | 36 | 38 | 47 | 23 | Activity (MCF7 [5]): 38.29%; IC50 [6]: 150 nM; IC50 (PANC-1 [7]): 800 nM; Activity (MCF7 [8]): 67.49%; IC50 [9]: 4000 nM; Activity (MCF7 [10]): Active
C=CCNC(=O)c1cccc(Oc2ccc(NC(=S)NC(=O)c3ccccc3)cc2)c1 | 88 | 68 | 97 | 73 | 
CNC(=O)c1cccc(Sc2ccc(NC(=O)NC(=O)c3ccccc3[N+](=O)[O-])cc2)c1 | 63 | 38 | 60 | 23 | 
CNC(=O)c1cccc(Sc2ccc(NC(=O)NC(=O)c3cc(OC)cc(OC)c3Cl)cc2)c1 | 54 | 52 | 77 | 31 | 
COc1cc2c(c(OC)c1OC)-c1ccc(OC)c(=O)cc1[C@@H](NC(C)=O)CC2 [COLCHICINE] |  |  |  |  | IC50 [11]: 2200 nM
C=CCNC(=O)c1cccc(Sc2ccc(NC(=O)NC(=O)c3ccc(OC)c(OC)c3Cl)cc2)c1 | 101 | 44 | 88 | 23 | 
CCCCCCCCCCNC(=O)c1cccc(Sc2ccc(NC(=O)NC(=O)c3cc(OC)cc(OC)c3)cc2)c1 | 77 | 58 | 74 | 66 | 
C=CCNC(=O)c1cccc(Oc2ccc(NC(=O)NC(=O)c3ccccc3[N+](=O)[O-])cc2)c1 | 55 | 55 | 76 | 30 | 
C=CCNC(=O)c1cccc(Sc2ccc(NC(=O)NC(=O)c3ccccc3Cl)cc2)c1 | 109 | 46 | 69 | 36 | 
O=C(NC(=O)c1ccccc1)Nc1ccc(Sc2cccc(C(=O)NCc3ccccc3)c2)cc1 | 79 | 53 | 67 | 73 | 
C=CCNC(=O)c1cccc(Sc2ccc(NC(=O)NC(=O)c3cc(OC)cc(OC)c3)cc2)c1 | 105 | 41 | 62 | 87 | 
O=C(NC(=O)c1ccccc1Cl)Nc1ccc(Sc2cccc(C(=O)NCc3ccccc3)c2)cc1 | 95 | 66 | 86 | 74 | 
CNC(=O)c1cccc(Sc2ccc(NC(=O)NC(=O)c3ccc(OC)c(OC)c3Cl)cc2)c1 | 30 | 33 | 35 | 21 | Activity (MCF7 [5]): 47.23%; inhibition [12]: 50%; IC50 [6]: 500 nM; IC50 (PANC-1 [7]): 700 nM; residual activity [13]: 40%; Activity (SK-OV-3): Active; Activity (MCF7 [8]): 75.71%; IC50 [9]: 1700 nM; Activity (MCF7 [10]): Active
COc1ccc(C(=O)NC(=O)Nc2ccc(Sc3cccc(C(=O)NCc4ccccc4)c3)cc2)c(Cl)c1OC | 97 | 51 | 89 | 75 | 
CNC(=O)c1cccc(Sc2ccc(NC(=O)NC(=O)c3ccccc3)cc2)c1 | 77 | 41 | 65 | 26 | 
